Laboratory results published in PMC9179932 (Nature chemical biology, 2022).
pIC50: −log10 of the molar value.

How the values were obtained:
recombinant DPP9 = recombinant DPP9 (Homo sapiens, UniProt Q86TI2); experiment: AP-AMC-based DPP9 substrate assay; type: biochemical; conditions: Supplementary Table 1
Summary of the method: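 Recombinant DPP9 (1 nM) is dispensed into 384-well plates and test compound is added by pintool over a concentration series. Reaction starts with 25 μM AP-AMC. Cleavage is read as rising fluorescence (ex/em 380/460 nm) at 25 °C for 30 min.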

PEPD [1] = molecular target: T1, PEPD (Homo sapiens, UniProt P12955); experiment: PEPD assay; type: biochemical
T1 sequence (P12955 1-493): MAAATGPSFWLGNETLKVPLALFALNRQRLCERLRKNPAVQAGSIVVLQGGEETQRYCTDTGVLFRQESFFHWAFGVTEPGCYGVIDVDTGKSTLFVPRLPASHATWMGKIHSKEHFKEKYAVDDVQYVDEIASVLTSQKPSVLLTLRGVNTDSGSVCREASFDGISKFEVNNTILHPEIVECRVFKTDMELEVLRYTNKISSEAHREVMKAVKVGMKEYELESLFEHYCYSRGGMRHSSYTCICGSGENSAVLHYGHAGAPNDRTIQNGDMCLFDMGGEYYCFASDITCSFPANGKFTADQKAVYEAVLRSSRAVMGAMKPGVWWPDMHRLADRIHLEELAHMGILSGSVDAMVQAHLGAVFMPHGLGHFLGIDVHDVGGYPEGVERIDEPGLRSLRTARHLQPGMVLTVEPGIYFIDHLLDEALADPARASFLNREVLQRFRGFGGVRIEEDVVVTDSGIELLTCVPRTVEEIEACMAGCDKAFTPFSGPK
Summary of the method: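 His-tagged human PEPD is expressed in E. coli Rosetta DE3 (IPTG, 4 h, 37 °C) and purified on TALON resin. Enzyme at 50 nM is mixed with Ala-Pro (40 μM final) and test compound. Liberated alanine is measured fluorometrically (resorufin, ex/em 535/587 nm) at 25 °C with an L-alanine assay kit.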

prolidase (PEPD) = molecular target: T2, prolidase (PEPD) (Homo sapiens, UniProt P12955); experiment: Prolidase activity; type: biochemical; conditions: dose-dependent
T2 sequence (P12955 1-493): T1 sequence (P12955 1-493)
Summary of the method: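 THP-1 lysates are normalised to 5 mg ml−1 and incubated with Ala-Pro dipeptide (40 μM final) and test compound at varying doses. Released alanine is quantified as increasing resorufin fluorescence (535/587 nm) at 25 °C using an L-alanine detection kit.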

[2] = system: bestatin-sensitive aminopeptidases; experiment: Recombinant aminopeptidase AMC reporter assays; type: biochemical; conditions: Supplementary Table 1
Summary of the method: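 Recombinant enzymes are incubated with test compound over a concentration range, then AMC substrate is added. Enzyme and substrate pairs: RNPEP 1.4 nM with 200 μM R-AMC; DPP3 0.6 nM with 100 μM RR-AMC; LTA4H 114.3 nM with 400 μM R-AMC; NPEPPS 1 nM with 10 μM L-AMC; ANPEP 1.2 nM with 100 μM A-AMC. Fluorescence (380/460 nm) is recorded at 25 °C for 30 min.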

PEPD [3] = molecular target: T1, PEPD; experiment: CETSA in HEK 293T lysates; type: binding; conditions: 10 μM
Summary of the method: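 HEK 293T cells are sonicated and cleared at 10,000g for 10 min. Clarified lysate is incubated with test compound (10 μM) for 30 min, then heated for 30 min at a temperature series. Aggregates are pelleted at 18,000g for 20 min, and the soluble supernatant is immunoblotted for the target.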

NPEPPS = NPEPPS (Homo sapiens, UniProt P55786); experiment: CETSA in HEK 293T lysates; type: binding; conditions: 10 μM
NPEPPS, sequence (P55786 whole entry): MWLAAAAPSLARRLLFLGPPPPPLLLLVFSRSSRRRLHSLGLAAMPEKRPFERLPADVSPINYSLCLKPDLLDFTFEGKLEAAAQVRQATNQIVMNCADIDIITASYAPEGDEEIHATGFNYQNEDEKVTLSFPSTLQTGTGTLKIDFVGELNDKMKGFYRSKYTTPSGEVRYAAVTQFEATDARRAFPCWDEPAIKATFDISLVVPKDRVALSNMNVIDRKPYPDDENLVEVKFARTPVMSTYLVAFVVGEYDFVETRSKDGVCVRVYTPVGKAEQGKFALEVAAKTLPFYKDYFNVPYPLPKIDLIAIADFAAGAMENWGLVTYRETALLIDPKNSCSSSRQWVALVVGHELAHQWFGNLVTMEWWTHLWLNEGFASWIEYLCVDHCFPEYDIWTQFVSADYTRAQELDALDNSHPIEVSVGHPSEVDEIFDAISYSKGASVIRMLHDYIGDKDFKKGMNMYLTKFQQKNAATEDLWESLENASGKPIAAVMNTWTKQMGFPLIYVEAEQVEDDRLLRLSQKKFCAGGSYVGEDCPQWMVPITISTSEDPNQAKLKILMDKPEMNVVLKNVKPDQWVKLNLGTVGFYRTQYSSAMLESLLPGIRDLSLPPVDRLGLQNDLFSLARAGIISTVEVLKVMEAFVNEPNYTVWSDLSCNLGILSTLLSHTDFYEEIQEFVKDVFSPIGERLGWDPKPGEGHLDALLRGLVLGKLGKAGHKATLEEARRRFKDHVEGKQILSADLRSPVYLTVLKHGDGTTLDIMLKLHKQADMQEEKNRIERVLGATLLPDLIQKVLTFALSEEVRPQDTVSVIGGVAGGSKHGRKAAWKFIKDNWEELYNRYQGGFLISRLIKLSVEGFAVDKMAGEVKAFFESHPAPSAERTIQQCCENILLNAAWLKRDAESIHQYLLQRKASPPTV
Summary of the method: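 HEK 293T cells homogenised by sonication; debris cleared at 10,000g for 10 min. Clarified lysate incubated 30 min with test compound, then heated 30 min at a series of set temperatures between 38.7 and 70.9 °C. Aggregates pelleted at 18,000g for 20 min; soluble target in supernatant detected by immunoblotting.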

PEPD [4] = molecular target: T1, PEPD; experiment: CETSA in THP-1 cell lysates; type: binding; conditions: 0.5, 5 μM
Summary of the method: (§1)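 THP-1 (Cas9) cell lysate is made by sonication and cleared at 10,000g for 10 min. It is exposed to test compound (0.5 or 5 μM) for 30 min, then heated 30 min at 40.6, 50.8, 60.1 or 70.9 °C. After spinning at 18,000g for 20 min, the soluble fraction is immunoblotted.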

XPNPEP1 [5] = molecular target: T3, XPNPEP1 (Homo sapiens, UniProt Q9NQW7); experiment: CETSA in THP-1 cell lysates; type: binding; conditions: 0.5, 5 μM
Summary of the method: as §1
Target sequence in this assay (Q9NQW7 whole entry): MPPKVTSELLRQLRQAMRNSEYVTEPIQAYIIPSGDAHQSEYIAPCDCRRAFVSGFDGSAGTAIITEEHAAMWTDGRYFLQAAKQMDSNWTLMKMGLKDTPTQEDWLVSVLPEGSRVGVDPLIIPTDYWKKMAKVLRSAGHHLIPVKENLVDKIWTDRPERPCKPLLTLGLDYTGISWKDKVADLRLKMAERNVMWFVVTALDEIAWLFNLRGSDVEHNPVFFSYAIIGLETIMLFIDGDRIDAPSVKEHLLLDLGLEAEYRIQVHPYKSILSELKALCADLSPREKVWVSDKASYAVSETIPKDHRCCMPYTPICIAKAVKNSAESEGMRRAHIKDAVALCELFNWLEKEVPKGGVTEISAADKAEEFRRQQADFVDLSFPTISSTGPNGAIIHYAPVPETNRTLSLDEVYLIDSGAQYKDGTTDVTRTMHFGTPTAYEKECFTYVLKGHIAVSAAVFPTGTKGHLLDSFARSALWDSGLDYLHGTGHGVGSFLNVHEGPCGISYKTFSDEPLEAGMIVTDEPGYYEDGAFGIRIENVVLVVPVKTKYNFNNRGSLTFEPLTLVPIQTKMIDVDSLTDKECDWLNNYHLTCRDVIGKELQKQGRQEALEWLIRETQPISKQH

XPNPEP3 [6] = molecular target: T4, XPNPEP3 (Homo sapiens, UniProt Q9NQH7); experiment: CETSA in THP-1 cell lysates; type: binding
Summary of the method: as §1

XPNPEP1 [7] = molecular target: T3, XPNPEP1; experiment: XPNPEP1 enzymatic assay; type: biochemical; conditions: Supplementary Table 2
Summary of the method: (§2)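 Enzymes are XPNPEP1 recombinant at 3.5 nM, or XPNPEP3 FLAG-immunoprecipitated after 48 h overexpression in HEK 293T. Each is treated with graded doses of test compound. H-Lys(abz)-Pro-Pro-pNA is added at 100 μM final, and fluorescence (ex/em 320/410 nm) is monitored for 30 min.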
Target sequence in this assay (Q9NQW7 whole entry, species assumed): as the sequence (Q9NQW7 whole entry) above

XPNPEP3 [8] = molecular target: T4, XPNPEP3; experiment: XPNPEP3 enzymatic assay; type: biochemical; conditions: Supplementary Table 2
Summary of the method: as §2

MV4;11 cells = experiment: MV4; type: cell-based; conditions: 24 h, CTG
NLRP1–DPP9 interaction = NLRP1–DPP9 interaction (Homo sapiens, UniProt Q86TI2); experiment: DPP9 displacement from FLAG-NLRP1 on anti-FLAG beads; type: binding; conditions: VbP 10 μM; VP dipeptide 0.5, 5 mM; CQ31, CQ04 10 μM
NLRP1–DPP9 interaction, sequence (Q86TI2 whole entry): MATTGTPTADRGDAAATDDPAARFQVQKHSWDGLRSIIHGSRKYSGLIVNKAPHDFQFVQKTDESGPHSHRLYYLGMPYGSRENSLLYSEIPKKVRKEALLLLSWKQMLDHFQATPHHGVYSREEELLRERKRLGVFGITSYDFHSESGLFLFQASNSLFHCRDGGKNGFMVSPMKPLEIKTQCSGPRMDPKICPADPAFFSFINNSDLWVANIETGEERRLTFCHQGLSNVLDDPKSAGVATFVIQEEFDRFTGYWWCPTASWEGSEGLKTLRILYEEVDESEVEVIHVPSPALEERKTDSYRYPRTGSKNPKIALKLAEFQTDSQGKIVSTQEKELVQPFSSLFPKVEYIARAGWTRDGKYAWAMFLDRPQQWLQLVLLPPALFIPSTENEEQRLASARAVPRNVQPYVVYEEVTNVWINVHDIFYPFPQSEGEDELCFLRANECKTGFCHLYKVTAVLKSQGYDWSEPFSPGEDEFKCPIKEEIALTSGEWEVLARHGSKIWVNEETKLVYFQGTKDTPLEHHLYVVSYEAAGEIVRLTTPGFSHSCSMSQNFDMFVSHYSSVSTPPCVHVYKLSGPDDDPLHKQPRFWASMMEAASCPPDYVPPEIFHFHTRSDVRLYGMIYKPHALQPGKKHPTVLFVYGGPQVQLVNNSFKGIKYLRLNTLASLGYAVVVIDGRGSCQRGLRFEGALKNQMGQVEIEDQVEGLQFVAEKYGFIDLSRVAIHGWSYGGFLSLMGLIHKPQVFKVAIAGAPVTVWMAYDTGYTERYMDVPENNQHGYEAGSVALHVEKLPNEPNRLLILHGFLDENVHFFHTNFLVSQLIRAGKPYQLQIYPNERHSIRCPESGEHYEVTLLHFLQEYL

recombinant DPP9, sequence (Q86TI2 whole entry, species assumed): as the sequence (Q86TI2 whole entry) above

CC(C)C[C@@H](N)C(O)C(=O)N1CCC[C@H]1C(=O)O (stereo partly drawn) [CQ04, (2S,3R)-3-amino-2-hydroxy-5-methyl-hexanoyl-proline]
direct DPP9 (DPP8/9) inhibition (recombinant DPP9): did not inhibit
pIC50 (PEPD [1]): 6.80
prolidase activity (Ala-Pro dipeptide cleavage) in THP-1 cell lysates (prolidase (PEPD)): completely blocked prolidase activity
inhibition of bestatin-sensitive aminopeptidases [2]: did not inhibit
thermal stabilization of PEPD (PEPD [3]): stabilized PEPD
thermal stabilization of NPEPPS (NPEPPS): nor the bestatin-sensitive aminopeptidase NPEPPS
thermal stabilization of PEPD (PEPD [4]): stabilize both PEPD and XPNPEP1
thermal stabilization of XPNPEP1 (XPNPEP1 [5]): stabilize both PEPD and XPNPEP1
thermal stabilization of XPNPEP3 (XPNPEP3 [6]): slightly stabilized XPNPEP3
inhibition of XPNPEP1 enzymatic activity (XPNPEP1 [7]): inhibits XPNPEP1 enzymatic activity
inhibition of XPNPEP3 in an enzymatic assay (XPNPEP3 [8]): inhibited XPNPEP3
cytotoxicity in CASP1−/− MV4;11 cells (MV4;11 cells; CASP1−/−): not cytotoxic
cytotoxicity in WT MV4;11 cells (MV4;11 cells; WT): not cytotoxic
disruption of NLRP1–DPP9 interaction (DPP9 elution) (NLRP1–DPP9 interaction): had no impact on the NLRP1 ternary complex
